The text below walks through data of ChEMBL document CHEMBL2384933, “Vitexin inhibits inflammatory pain in mice by targeting TRPV1, oxidative stress, and cytokines” (J Nat Prod, 2013).

Active and inactive are the calls of the source.

Data set [1] deals with Mus musculus. Nature of the data set: Antinociceptive activity in Swiss mouse assessed as inhibition of complete Freund's adjuvant-induced mechanical hyperalgesia at 10 mg/kg, ip administered 24 hrs after complete Freund's adjuvant-challenge for seven days by electronic pressure-meter test. The data set is classed as functional, organism-based. On the set-up: dose 10 mg/kg. In a few lines:
(§1)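 Treatment at 10 mg/kg ip given daily, starting 24 h after intraplantar CFA (10 μL/paw), for seven days. Electronic pressure-meter (Δ threshold, g) and hot plate (55 °C, 30 s cutoff) read every 24 h over days 1–8. Six mice per group.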

Data set [2] has as its system Mus musculus. As to the kind of experiment: Antinociceptive activity in ip dosed Swiss mouse assessed as inhibition of acetic acid-induced writhing response administered 30 mins prior to acetic acid-challenge measured for 20 mins. The data set is classed as functional, organism-based. In a few lines: (§2)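 Doses of 0.3–10 mg/kg given ip in saline 30 min before ip acetic acid (0.8% v/v in saline, 10 mL/kg). Cumulative abdominal writhing counted over 20 min and presented in 2-min intervals. Six mice per group; representative of two experiments.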

For data set [3], the system named is Mus musculus. As to the kind of experiment: Antinociceptive activity in Swiss mouse assessed as inhibition of acetic acid-induced writhing response at 0.3 mg/kg, ip administered 30 mins prior to acetic acid-challenge measured for 20 mins. Format: functional, organism-based. On the set-up: dose 0.3 mg/kg. Summed up: as §2
Data set [4] relates to Mus musculus. Nature of the data set: Antinociceptive activity in Swiss mouse assessed as inhibition of formalin-induced paw flinching at 10 mg/kg, ip administered 30 mins prior to formalin-challenge measured after 30 mins. Format: functional, organism-based. Set-up: dose 10 mg/kg. Summed up:
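Given ip 30 min before intraplantar formalin (25 μL of 1.5% in saline). Paw flinches and licking time recorded from 0 to 30 min in 5-min bins, covering the first (0–5 min) and second (10–30 min) phases. Six mice per group; representative of two experiments.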

Data set [5] has as its system Mus musculus. Nature of the data set: Antinociceptive activity in Swiss mouse assessed as inhibition of complete Freund's adjuvant-induced thermal hyperalgesia at 10 mg/kg, ip administered 24 hrs after complete Freund's adjuvant-challenge for seven days by hot plate test. The data set is classed as functional, organism-based. Set-up: dose 10 mg/kg. Summed up: as §1
For orientation: In hot-plate and tail-flick tests a longer latency is read as antinociception.

Data set [6] has as its system Mus musculus. Nature of the data set: Antinociceptive activity in Swiss mouse assessed as inhibition of acetic acid-induced writhing response at 1 to 3 mg/kg, ip administered 30 mins prior to acetic acid-challenge measured for 20 mins. The data set is classed as functional, organism-based. In a few lines:
as §2
Background: Writhing tests count abdominal constrictions after an irritant is injected.

The test system of data set [7] is Mus musculus. As to the kind of experiment: Antinociceptive activity in Swiss mouse assessed as decrease in complete Freund's adjuvant-induced time spent for licking paw at 10 mg/kg, ip administered 30 mins prior to complete Freund's adjuvant-challenge measured after 30 mins. Format: functional, organism-based. On the set-up: dose 10 mg/kg. In a few lines: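 Dosed ip 30 min before intraplantar CFA (10 μL/paw). Flinches and licking time of the injected paw counted over 0–30 min and expressed as totals for 30 min. Six mice per group; representative of two experiments.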

Data set [8] deals with Mus musculus. Nature of the data set: Antinociceptive activity in Swiss mouse assessed as inhibition of capsaicin-induced mechanical hyperalgesia at 10 mg/kg, ip administered 30 mins prior to capsaicin-challenge measured after 1 to 5 hrs by electronic pressure-meter test. Set-up: dose 10 mg/kg. Format: functional, organism-based. Summed up:
(§3)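 Dosed at 10 mg/kg ip 30 min before intraplantar capsaicin (1.6 μg/paw). Mechanical hyperalgesia measured by electronic pressure-meter as Δ withdrawal threshold (g), average of three readings. Thermal hyperalgesia measured as hot-plate latency at 55 °C with a 30 s cutoff. Both read at 1, 3 and 5 h. Six mice per group.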

Data set [9] deals with Mus musculus. As to the kind of experiment: Neurotoxicity in Swiss mouse assessed as change in motor response at 10 mg/kg, ip after 3.5 hrs by rotarod test (reference value: 180 seconds). The data set is classed as toxicity, organism-based. Set-up: dose 10 mg/kg, route intraperitoneal. The conditions noted are these: in vivo. Summed up:
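Rota-rod with a 2.5 cm bar at 22 rpm. Mice pre-selected 24 h earlier by staying on the bar for two consecutive 180 s periods. Given 10 mg/kg ip (vehicle 2% DMSO in saline) and tested at 1.5, 3.5 and 5.5 h, with a 180 s cutoff. n = 6.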
(In general: In the rotarod test animals must keep their balance on a rotating rod.)

The subject of data set [10] is Mus musculus. Nature of the data set: Antinociceptive activity in Swiss mouse assessed as inhibition of carrageenan-induced mechanical hyperalgesia at 1 to 3 mg/kg, ip administered 30 mins prior to carrageenan-challenge measured after 5 hrs by electronic pressure-meter test. Format: functional, organism-based. Summed up:
(§4)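 Doses of 1–10 mg/kg given ip 30 min before intraplantar carrageenan (300 μg/paw). Electronic pressure-meter applied to mice on a wire grid floor; paw withdrawal with flinching was the end point, and each value is the average of three readings. Result reported as Δ withdrawal threshold (g) from baseline at 1, 3 and 5 h. Six mice per group; two-way ANOVA.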

In data set [11] the test system is Mus musculus. As to the kind of experiment: Antiinflammatory activity in Swiss mouse assessed as inhibition of carrageenan-induced TNFalpha production 10 mg/kg, ip administered 30 mins prior to carrageenan-challenge measured after 3 hrs by ELISA. Set-up: dose 10 mg/kg. Format: functional, organism-based. The conditions noted are these: at 10 mg/kg. In a few lines:
(§5)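 Compound given ip in saline 30 min before intraplantar carrageenan (300 μg/paw). Paw skin taken 3 h later and homogenized in 500 μL buffer with protease inhibitors. TNF-α, IL-1β, IL-6, IL-33 and IL-10 measured by ELISA, reported as pg/100 mg tissue. Saline-injected paws served as controls. Six mice per group; representative of two experiments.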

Data set [12] has as its system Mus musculus. Nature of the data set: Antinociceptive activity in Swiss mouse assessed as inhibition of capsaicin-induced thermal hyperalgesia at 10 mg/kg, ip administered 30 mins prior to capsaicin-challenge measured after 1 to 3 hrs by hot plate test. The data set is classed as functional, organism-based. Set-up: dose 10 mg/kg. In a few lines: as §3
Data set [13] concerns Mus musculus. As to the kind of experiment: Antinociceptive activity in Swiss mouse assessed as inhibition of phenyl-p-benzoquinone-induced writhing response at 10 mg/kg, ip administered 30 mins prior to phenyl-p-benzoquinone-challenge measured for 20 mins. The data set is classed as functional, organism-based. On the set-up: dose 10 mg/kg. Summed up:
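Pretreatment ip 30 min before ip phenyl-p-benzoquinone (1890 μg/kg in 2% DMSO/saline). Cumulative writhing score counted over 20 min. Six mice per group; representative of two experiments.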

The test system of data set [14] is Mus musculus. As to the kind of experiment: Antioxidant activity in Swiss mouse assessed as prevention of carrageenan-induced decrease in ferric-reducing ability potential at 10 mg/kg, ip administered 30 mins prior to carrageenan-challenge measured after 3 hrs by spectrophotometric analysis. On the set-up: dose 10 mg/kg. The data set is classed as functional, organism-based. Summed up: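 Given at 10 mg/kg ip 30 min before intraplantar carrageenan; plantar skin taken at 3 h, two mice pooled per sample. Tissue homogenized in 1.15% KCl. FRAP: 37 °C for 30 min, absorbance at 595 nm. ABTS: diluted to A730 0.80 in PBS pH 7.4, read at 730 nm after 6 min. Both expressed as Trolox equivalents/mg tissue (Trolox standard 1.5–30 μmol/L final).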

The subject of data set [15] is Mus musculus. As to the kind of experiment: Antinociceptive activity in ip dosed Swiss mouse assessed as inhibition of carrageenan-induced mechanical hyperalgesia administered 30 mins prior to carrageenan-challenge measured at 1 to 5 hrs by electronic pressure-meter test. Format: functional, organism-based. Summed up: as §4
Data set [16] has as its system Mus musculus. Nature of the data set: Antiinflammatory activity in Swiss mouse assessed as inhibition of carrageenan-induced IL-6 production 10 mg/kg, ip administered 30 mins prior to carrageenan-challenge measured after 3 hrs by ELISA. The data set is classed as functional, organism-based. Set-up: dose 10 mg/kg. Particulars: at 10 mg/kg. In a few lines: as §5
In data set [17] the test system is Mus musculus. As to the kind of experiment: Antinociceptive activity in ip dosed Swiss mouse assessed as inhibition of carrageenan-induced thermal hyperalgesia administered 30 mins prior to carrageenan-challenge measured after 1 to 5 hrs by hot plate test. Format: functional, organism-based. Summed up:
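Doses of 1–10 mg/kg given ip 30 min before intraplantar carrageenan (300 μg/paw). Hot plate held at 55 °C; latency to jump or lick paws recorded at 1, 3 and 5 h, with a 30 s cutoff. Two baseline latencies taken at least 10 min apart. Six mice per group.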

Data set [18] relates to Mus musculus. Nature of the data set: Antiinflammatory activity in Swiss mouse assessed as increase in carrageenan-induced IL-10 production 10 mg/kg, ip administered 30 mins prior to carrageenan-challenge measured after 3 hrs by ELISA. The data set is classed as functional, organism-based. Set-up: dose 10 mg/kg. Summed up: as §5

Regarding `O=c1cc(-c2ccc(O)cc2)oc2c([C@@H]3O[C@H](CO)[C@@H](O)[C@H](O)[C@H]3O)c(O)cc(O)c12` [VITEXIN], the inhibition entry in data set [1], in [3], in data set [4], in data set [5], in [6] and in data set [7] was “Active” each time. Besides, the inhibition entry in data set [8], in data set [10], in data set [11], in [12], in data set [13] and in data set [16] was “Active” throughout. Besides, the inhibition result in data set [2], in data set [15] and in [17] was “Dose-dependent effect” each time. Moreover, in data set [9], the Time was found to be 180 s. In addition, the result in data set [14] and in data set [18] was Active.
